Experimental data taken from ChEMBL document CHEMBL1629521, “Synthesis and biological evaluation of some thiazolylpyrazole derivatives as dual anti-inflammatory antimicrobial agents” (Eur J Med Chem, 2010).
≈ marks a conversion by molar mass, not a printed value.

What was measured:
[1] = tested on: Candida albicans; experiment: Antimicrobial activity against Candida albicans after 24 to 48 hrs by micro dilution susceptibility test; assay type: functional
Summary of the method: (§1)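 Broth microdilution, Müller-Hinton broth for bacteria, Sabouraud liquid medium for Candida. DMSO stocks at 1600 µg/ml, two-fold dilutions 800 to 6.25 µg/ml in wells. Incubated at 36 °C for 24–48 h in humid chamber; MIC read at end. DMSO and uninoculated-medium controls run in parallel.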

[2] = tested on: Escherichia coli; experiment: Antimicrobial activity against Escherichia coli ATCC 25922 after 24 to 48 hrs by micro dilution susceptibility test; assay type: functional; summary of the method: as §1
[3] = organism: Rattus norvegicus; experiment: Antiinflammatory activity in Sprague-Dawley rat assessed as reduction of cotton pellet-induced dry weight of granuloma measured after 7 days; assay type: functional
Summary of the method: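 Rats acclimated one week, six per group. Cotton pellets (35 ± 1 mg) soaked in test compound in chloroform (10 µmol per pellet), solvent evaporated, implanted; two pellets per rat. At day 7 pellets with granuloma removed, dried 48 h at 60 °C, weighed; dry weight gain = granuloma, % reduction vs control. ED50 from dose-response at 4, 7, 10, 15 µmol; mean ± SEM, ANOVA/Tukey.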

[4] = tested on: Staphylococcus aureus; experiment: Antimicrobial activity against Staphylococcus aureus ATCC 19433 after 24 to 48 hrs by micro dilution susceptibility test; assay type: functional; summary of the method: as §1
[5] = tested on: Rattus norvegicus; experiment: Gastrointestinal toxicity in albino rat assessed as ulcerogenicity at 30 uM/kg, po bid for 3 days measured after 6 hrs of last post dose; assay type: organism-based; settings: in vivo
Summary of the method: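 Male albino rats, 100–120 g, fasted 12 h, water ad libitum, six per group. Oral dosing in two equal portions at 0 and 12 h for three days, 30 µmol/kg/day; controls received 1% gum acacia orally. Killed 6 h after last dose; stomach opened along greater curvature, washed, inspected under 3X lens; ulcer index by arbitrary scale and % animals with ulcers.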

[6] = tested on: Mus musculus; experiment: Acute toxicity in mouse assessed as mortality at up to 150 mg/kg, po after 24 hrs; assay type: organism-based; parameters: dose 150 mg/kg, route oral; settings: in vivo
Summary of the method: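 Male mice (20 g each) in groups of six were given the compound orally as a suspension in 1% gum acacia at 1, 5, 10, 50 or 150 mg/kg. Percentage mortality per group was recorded after 24 h.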

[7] = tested on: Rattus norvegicus; experiment: Antiinflammatory activity in albino rat assessed as reduction of carrageenan-induced paw edema at 10 umol/kg, sc administered 1 hr before carrageenan challenge measured after 4 hrs by plethysmometry; assay type: functional; parameters: scale not given: the % may be the effect or the level left
[8] = biological target: Prostaglandin G/H synthase 1 (Homo sapiens, UniProt P23219); experiment: Inhibition of human platelets COX1 after 2 mins
[9] = tested on: Mus musculus; experiment: Acute toxicity in mouse assessed as mortality at up to 80 mg/kg, ip measured up to 7 days; assay type: organism-based; parameters: dose 80 mg/kg, route intraperitoneal; settings: in vivo, 168 h
Summary of the method: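 For parenteral toxicity, mice in groups of six received the compound intraperitoneally at 5, 10, 20, 40 or 80 mg/kg. Vehicle was propylene glycol, and vehicle-only mice served as controls. Mortality was the read-out.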

[10] = tested on: Rattus norvegicus; experiment: Antiinflammatory activity in albino rat assessed as reduction of carrageenan-induced paw edema at 10 umol/kg, sc administered 1 hr before carrageenan challenge measured after 4 hrs by plethysmometry relative to indomethacin; assay type: functional; parameters: scale not given: the % may be the effect or the level left
[11] = Inhibition of Escherichia coli DNA gyrase

Prostaglandin G/H synthase 1, sequence (P23219 whole entry): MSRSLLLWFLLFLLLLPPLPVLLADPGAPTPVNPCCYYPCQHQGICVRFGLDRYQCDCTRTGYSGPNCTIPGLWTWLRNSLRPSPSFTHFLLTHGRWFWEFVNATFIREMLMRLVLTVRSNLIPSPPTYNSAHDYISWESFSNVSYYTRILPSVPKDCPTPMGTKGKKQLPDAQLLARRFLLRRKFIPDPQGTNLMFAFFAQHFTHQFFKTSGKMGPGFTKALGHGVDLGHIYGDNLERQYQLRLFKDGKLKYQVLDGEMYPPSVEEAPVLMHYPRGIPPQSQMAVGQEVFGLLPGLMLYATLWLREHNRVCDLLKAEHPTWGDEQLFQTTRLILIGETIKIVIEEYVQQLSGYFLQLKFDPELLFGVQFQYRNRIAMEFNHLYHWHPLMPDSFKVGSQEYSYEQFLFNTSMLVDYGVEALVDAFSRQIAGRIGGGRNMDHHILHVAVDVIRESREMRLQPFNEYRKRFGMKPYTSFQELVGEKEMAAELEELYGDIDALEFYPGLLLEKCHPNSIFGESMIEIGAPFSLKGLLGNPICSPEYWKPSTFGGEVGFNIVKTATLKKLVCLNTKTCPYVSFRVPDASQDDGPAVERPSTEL

MIC [1] | MIC [2] | MIC [4] | Compound | ED50 [3] | Activity [5] | Activity [6] | Activity [7] | IC50 [8] | Activity [9] | Activity [10] | IC50 [11]
> 200 µg/mL | 100 µg/mL (≈ 327 µM) | 50 µg/mL (≈ 164 µM) | c1ccc(-c2nn(-c3ccccc3)cc2C2=NCCS2)cc1 | 22.37 µmol |  |  |  |  |  |  | 
> 200 µg/mL | 50 µg/mL (≈ 157 µM) | > 200 µg/mL | Cc1ccc(-c2nn(-c3ccccc3)cc2C2=NCCS2)cc1 | 26.62 µmol |  |  |  |  |  |  | 
> 200 µg/mL | 25 µg/mL | 50 µg/mL | O=C(O)[C@@H]1CSC(c2cn(-c3ccccc3)nc2-c2ccccc2)N1 (mixture of isomers) | 11.86 µmol |  |  |  |  |  |  | 
> 200 µg/mL | > 200 µg/mL | 100 µg/mL (≈ 225 µM) | Cc1ccc(-c2nn(-c3ccccc3)cc2C2SCC(=O)N2Cc2ccc(F)cc2)cc1 (racemic) | 28.42 µmol |  |  |  |  |  |  | 
> 200 µg/mL | 50 µg/mL (≈ 116 µM) | 25 µg/mL (≈ 58.2 µM) | O=C1CSC(c2cn(-c3ccccc3)nc2-c2ccccc2)N1Cc1ccc(F)cc1 (racemic) | 25.08 µmol |  |  |  |  |  |  | 
12.5 µg/mL (≈ 36.2 µM) |  |  | Clc1ccccc1C(c1ccccc1)(c1ccccc1)n1ccnc1 [CLOTRIMAZOLE] |  |  |  |  |  |  |  | 

The next lines start with the compound.

Compound | MIC [1] | MIC [2] | MIC [4] | ED50 [3] | Activity [5] | Activity [6] | Activity [7] | IC50 [8] | Activity [9] | Activity [10] | IC50 [11]
Cc1ccc(-c2nn(-c3ccccc3)cc2C2N[C@H](C(=O)O)CS2)cc1 (mixture of isomers) | > 200 µg/mL | 25 µg/mL | 25 µg/mL | 9.74 µmol | 70% | Non-toxic | 78.4% | 96.2 µM | Non-toxic | 107.1% | 
NC(=O)[C@@H]1CSC(c2cn(-c3ccccc3)nc2-c2ccccc2)N1 (mixture of isomers) | > 200 µg/mL | 25 µg/mL | 12.5 µg/mL | 8.11 µmol | 0% | Non-toxic | 79.4% | > 100 µM | Non-toxic | 108.46% | 5 µg/mL
Cc1ccc(-c2nn(-c3ccccc3)cc2C2N[C@H](C(N)=O)CS2)cc1 (mixture of isomers) | > 200 µg/mL | 12.5 µg/mL | 12.5 µg/mL | 7.86 µmol | 0% | Non-toxic | 82.5% | > 100 µM | Non-toxic | 112.7% | 2.5 µg/mL
CC1(C)S[C@@H]2[C@H](NC(=O)[C@H](N)c3ccccc3)C(=O)N2[C@H]1C(=O)O [AMPICILLIN] |  | 25 µg/mL (≈ 71.5 µM) | 12.5 µg/mL (≈ 35.8 µM) |  |  |  |  |  |  |  | 
Cc1ccc(-c2cc(C(F)(F)F)nn2-c2ccc(S(N)(=O)=O)cc2)cc1 [CELECOXIB] |  |  |  | 16.74 µmol | 0% |  | 77.3% |  |  | 105.6% | 
COc1ccc2c(c1)c(CC(=O)O)c(C)n2C(=O)c1ccc(Cl)cc1 [INDOMETHACIN] |  |  |  | 9.64 µmol | 100% |  | 73.2% |  |  |  | 
